In the library only some 1.9% were active in any assay of this set; here they are far more common.
M4 ag = agonists of human muscarinic M4 receptor (CHRM4); P08173; CHO-K1 hM4/Gqi5, Fluo-8 calcium fluorescence; vehicle 0%, full acetylcholine response 100%; activation, % at 3 µM; hit rate 0.14% among 360,000; AID 624127;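 active = activation above the run mean over all test wells plus 3 SD, cut at about 32% in these data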;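 also: peak over basal fluorescence ratio per well then scaled between controls; 0% = DMSO wells and 100% = acetylcholine at EC100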
Target sequence (P08173 whole entry, looked up): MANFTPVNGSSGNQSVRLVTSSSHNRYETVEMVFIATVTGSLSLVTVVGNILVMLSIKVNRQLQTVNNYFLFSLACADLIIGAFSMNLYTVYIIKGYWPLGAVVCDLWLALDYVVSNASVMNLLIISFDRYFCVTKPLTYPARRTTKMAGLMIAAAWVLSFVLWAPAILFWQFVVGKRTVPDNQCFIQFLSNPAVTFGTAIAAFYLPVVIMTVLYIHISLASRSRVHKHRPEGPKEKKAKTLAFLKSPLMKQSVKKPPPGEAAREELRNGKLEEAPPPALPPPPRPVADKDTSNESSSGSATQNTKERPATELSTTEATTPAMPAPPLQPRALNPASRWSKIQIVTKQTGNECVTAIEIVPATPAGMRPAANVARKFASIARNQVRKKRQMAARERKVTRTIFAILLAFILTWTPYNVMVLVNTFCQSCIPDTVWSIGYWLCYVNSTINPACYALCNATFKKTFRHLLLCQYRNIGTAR
M5 ag = agonists of human muscarinic M5 receptor (CHRM5); P08912; CHO-K1 hM5 cells, Fluo-8 calcium fluorescence; 0% DMSO wells, 100% maximal acetylcholine response; activation, % at 3 µM; hit rate 0.19% among 360,000; AID 624037;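 active = activation above the run's mean over test compounds plus 3 SD, cut at about 23% in these data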;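 also: signal is peak over basal fluorescence ratio across the kinetic read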
CHRM4 PAM = CHRM4 positive allosteric modulation | P08173 | CHO-K1 hM4/Gqi5, Fluo-8 calcium fluorescence, ACh EC20; 0% = ACh EC20, 100% = maximal ACh | activation, % at 3 µM | hit rate 0.4% among 360,000 | AID 624126;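 active = activation above its plate's cutoff, the mean activation of sample wells plus 3 SD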
CHRM5 antagonist = antagonists of human muscarinic M5 receptor (CHRM5). P08912. CHO-hM5 cells, Fluo-8 calcium fluorescence, ACh EC80. inhibition, % at 3 µM. hit rate 0.59% among 360,000;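 active = inhibition above a per-plate cutoff, the mean of that plate's test compounds plus 3 SD, cut at about 27% in these data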;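 also: 0% = acetylcholine EC80 with DMSO and 100% = DMSO without agonist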
CHRM5 PAM = positive allosteric modulators of human muscarinic M5 receptor; P08912; CHO-K1 hM5, Fluo-8 calcium, ACh EC20 PAM; 0% = ACh EC20, 100% = ACh EC100; activation, % at 3 µM; hit rate 0.3% among 360,000;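 active = activation above the run cutoff, the mean activation of all test compounds plus 3 SD, cut at about 18% in these data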
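Replicates: One well per compound, no replicates | System: Human M5 receptor in CHO-K1 cells | Benchmarks: Low control EC20 acetylcholine (0%), high control EC100 acetylcholine (100%) | Probe or stimulus: Acetylcholine, EC20 level | Times: Fluo-8 loading 80 min at 37 °C plus 30 min room temperature | Signal: Intracellular calcium via Fluo-8 fluorescence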
M4 antag = blocks acetylcholine activation of human M4 receptor. CHO-hM4 cells, ACh EC80, Fluo-8 calcium fluorescence. inhibition, % at 3 µM. hit rate 0.73% among 360,000;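 active = inhibition above its plate's cutoff, the mean inhibition of sample wells plus 3 SD, cut at about 27% in these data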;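 also: 0% = acetylcholine EC80 with DMSO and 100% = DMSO without agonist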
Numbers without * were called inactive.

SMILES | M4 ag | M5 ag | CHRM4 PAM | CHRM5 antagonist | CHRM5 PAM | M4 antag
CCN(CC)CCOC(=O)C1c2ccccc2Oc2ccccc21 | 0.9 | -7.4 | -33.3 | 100.4* | -16.3 | 98.1*
CCSc1nncn1/N=C/c1ccc(OC)c(OC)c1 | 0.2 | -1.7 | 9.1 | -2.2 | -0.2 | 1.0
CCOC(=O)c1c(NC(=O)COc2cccc3c2CCN(CC)C3=O)sc2c1CCC2 | 1.6 | 4.6 | 21.6* | -3.4 | 8.6 | 4.2
c1ccc(NCCC2OCC3(CO2)COC(CCNc2ccccc2)OC3)cc1 (stereo not drawn) | 5.3 | -1.2 | -2.3 | 28.8* | -8.2 | -3.0
Cc1ccccc1N1CCN(CCN2C(=O)CC(=C3c4ccccc4-c4ccccc43)C2=O)CC1 | 0.5 | 1.7 | 14.1 | -3.8 | 5.8 | -10.8
Cc1ccc(OCC(=O)NC(=S)Nc2cccc(C)n2)cc1 | -0.6 | -1.9 | 8.8 | -3.8 | 6.0 | -9.2
Nn1c(SCc2cccc(Br)c2)nnc1-c1cccnc1 | 1.1 | -6.1 | 11.2 | -10.5 | 18.9* | -11.4
CC(C)C(C)NC(=O)CN1C(=O)NC2(CCCc3ccccc32)C1=O (stereo not drawn) | 0.3 | -1.0 | -4.4 | 4.5 | -4.1 | 3.6
CC(=O)Nc1ccc2c(c1)Cc1cc(N3C(=O)C=CC3=O)ccc1-2 | 5.0 | -8.2 | -7.1 | 15.7 | -15.6 | 33.5*
Cn1cccc1CC(=O)N/N=C\c1c2ccccc2cc2ccccc12 | 0.4 | -1.2 | 2.9 | -6.9 | 0.5 | -10.6
COC(=O)c1cc(Br)c(=O)n(-c2nccs2)c1 | 0.8 | -1.5 | 28.1* | -12.0 | 5.0 | -14.6
COC(=O)c1ccc2nc(-c3ccccc3)c(Cc3cccc(F)c3)n2c1 | -1.1 | -5.9 | 0.1 | 9.8 | -24.2 | 8.0
O=C1CC(N2CCN(C/C=C/c3ccccc3)CC2)C(=O)N1CCc1ccccc1 (stereo not drawn) | 20.5 | 3.1 | -11.4 | 6.7 | -24.0 | 21.2
CN(C)c1ccc(/C=N/NC(=S)NCc2ccccc2)cc1 | 0.8 | -4.7 | -4.1 | 1.9 | -6.8 | -8.6
CCN(CC)c1ccc(Nc2nc(N3CCOCC3)c3ccccc3n2)cc1 | 6.9 | -4.6 | -20.8 | 30.0* | -15.0 | 20.3
Cc1ncc(CN2CCCC(C(=O)Nc3ccc(-c4ccco4)cc3)C2)n1C (stereo not drawn) | 0.6 | -7.7 | -11.9 | 5.8 | -2.5 | 30.9*
Cc1cc(C)cc(NC(=O)c2nnn(Cc3cc(C)ccc3C)c2N)c1 | 32.4* | 28.1* | -10.0 | 16.5 | -5.2 | 14.7
CC(C)C[C@H]1CNC(=S)N1CC1CCN(CCCCc2ccccc2)CC1 | 0.7 | -3.6 | -15.9 | 6.3 | -16.0 | 41.8*
CSc1cccc(CN2CCC(Oc3cccc(C(=O)N4CCCC4)c3)CC2)c1 | 4.1 | -8.3 | -10.8 | 27.9* | -15.0 | -3.2
O=C(C(Cc1ccccc1)n1cccc1)N1CCN(c2ccccc2)CC1 (stereo not drawn) | 6.6 | 0.0 | 1.2 | -2.9 | -1.0 | -12.9
OCCN(CC#CC(O)(c1ccccc1)c1cccc(F)c1)CCO (stereo not drawn) | 0.5 | -15.8 | -8.1 | -1.0 | 4.3 | -14.3
CC(=O)c1c(C)n(CC(=O)NCc2ccc3c(c2)OCO3)c2ccccc12 | 13.5 | 0.7 | -7.6 | 28.8* | -18.0 | 10.1
COc1ccccc1C(CNC(=O)c1cccc(S(=O)(=O)NCc2ccccc2)c1)N(C)C (stereo not drawn) | 1.4 | -10.6 | -5.9 | 38.9* | -33.3 | 6.2
COc1cc2c(cc1NC(=O)CN1CCN(S(=O)(=O)c3ccc(C)cc3)CC1)oc1ccccc12 | 1.4 | -0.8 | 21.7* | 9.5 | -0.6 | -7.5
CC(C)N(Cc1nccn1C)C(=O)CC1C(=O)NCCN1Cc1ccc(F)cc1 (stereo not drawn) | 1.4 | -1.2 | -3.4 | -2.2 | 10.3 | -4.5
SMILES | M4 ag | M5 ag | CHRM4 PAM | CHRM5 antagonist | CHRM5 PAM | M4 antag
CC(=O)c1cccc(NC(=O)NCCc2ccc(Cl)cc2)c1 | 8.9 | 1.3 | 16.1* | 12.3 | -2.2 | -0.1
CC1CCCCN1CCCNC(=O)CN1C(=O)c2cccnc2Oc2ccc(Cl)cc21 (stereo not drawn) | -0.3 | -1.4 | -1.9 | 8.7 | 2.2 | -1.0
O=C(NCc1cccnc1)c1ccc(S(=O)(=O)N2CCCCC2)cc1 | 4.2 | 1.3 | 8.0 | -5.1 | 1.4 | -6.5
CN(C)CC1CC/C(=C\c2ccc(O)cc2)C1=O (stereo not drawn) | 8.0 | 3.1 | -3.2 | 9.9 | -8.3 | 38.5*
CCOC(=O)N1CCN(C(=O)CNC(=O)Cn2cnc3ccccc3c2=O)CC1 | 0.1 | -3.5 | 21.4* | 2.9 | 8.2 | 14.4
CC(=O)Nc1ccc2c(c1)CCc1ccccc1-2 | 3.1 | 0.1 | -0.3 | -2.5 | 0.5 | -20.2
C/C=C/C(=O)N[C@@H]1c2ccccc2CC[C@@H]1OCc1ccccc1 | 0.4 | -0.2 | 6.1 | -15.3 | 0.8 | -6.3
O=C(c1ccc2c(c1)CCC2)N1CCN(Cc2c(F)cccc2Cl)CC1 | 0.5 | -0.5 | 5.6 | -3.7 | 0.1 | -10.2
Cc1ccc(S(=O)(=O)N2C[C@]3(O)C[C@@H]4C(=O)N(c5ccccc5)C(=O)[C@@H]4C[C@]3(OC(=O)Nc3cccs3)C2)cc1 | 5.1 | -0.7 | 0.8 | -14.9 | -0.1 | -33.5
COC(=O)[C@H](CC(C)C)NC(=O)CC[C@H]1O[C@@H](n2ccc(=O)[nH]c2=O)[C@H](O)[C@@H]1O | 0.8 | -0.4 | 7.3 | -2.3 | -1.2 | -14.0
COc1ccc(NC(=O)Nc2ccc3c(c2)N(C)C(=O)CS3)cc1OC | 16.6 | 3.1 | -0.7 | 4.1 | -13.2 | -10.3
O=C(NC(Cc1ccccc1)C(=O)O)/C(=C\c1ccc(Br)cc1)NC(=O)c1ccc(Br)o1 (stereo not drawn) | -0.1 | 2.2 | -4.2 | -7.7 | 6.5 | 15.0
Cc1ccc2c(c1C)NC(=O)C21N2CCCC2C(C(=O)c2ccc3ccccc3c2)C12C(=O)Nc1ccccc12 (stereo not drawn) | 0.1 | 8.4 | 10.9 | 5.5 | 18.5* | 3.0
O=C(O)/C=C/C(=O)NCc1ccccc1 | 0.1 | -0.7 | 6.1 | -2.1 | 0.2 | 6.4
O=C(N/N=C\c1c(O)ccc2ccccc12)c1ccc(O)cc1 | 2.5 | 1.7 | -4.8 | 7.0 | 2.1 | -5.1
COc1ccccc1CNC(=O)Nc1nc(C(N)C(C)C)cs1 (stereo not drawn) | 1.2 | 1.0 | 1.8 | -0.3 | -2.3 | 2.6
CC1CCN(S(=O)(=O)c2ccc(N=NC3=C(O)CC(C)(C)CC3=O)cc2)CC1 | 0.7 | -2.7 | 5.7 | 2.5 | -3.1 | -10.8
O=C(NC1CCCC1)C(C1CC1)n1c(C2CCCC2)nc2ccccc21 (stereo not drawn) | 1.4 | -0.9 | 6.5 | 4.8 | -0.2 | -20.8
Cc1cc(=O)[nH]c(SCC(=O)c2ccccc2)c1C#N | 2.1 | 3.0 | 34.3* | -4.8 | 6.3 | -10.6
COc1ccc(NS(=O)(=O)c2ccc3c(c2)OCCO3)cc1OC | 15.2 | 7.8 | -3.8 | 28.8* | -13.4 | -4.9
